Screens deposited in PubChem BioAssay by Broad Institute.
Rtt109 Vps75: inhibitors of C. albicans Rtt109/Vps75 HAT, primary screen, biochemical, ThioGlo CoA-SH fluorescence, plate reader; actives 0.16% (n = 330,000); inhibition, % at 34.9 µM; AID 540336, 2011; purified Rtt109/Vps75, 4 h; Histone acetyltransferase RTT109 (Candida albicans (strain SC5314 / ATCC MYA-2876)), …;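 active means inhibition of at least 50% in every replicate; inconclusive means best replicate reaches 50% inhibition but some replicates fall short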
Target sequence (Q5AAJ8 whole entry, looked up): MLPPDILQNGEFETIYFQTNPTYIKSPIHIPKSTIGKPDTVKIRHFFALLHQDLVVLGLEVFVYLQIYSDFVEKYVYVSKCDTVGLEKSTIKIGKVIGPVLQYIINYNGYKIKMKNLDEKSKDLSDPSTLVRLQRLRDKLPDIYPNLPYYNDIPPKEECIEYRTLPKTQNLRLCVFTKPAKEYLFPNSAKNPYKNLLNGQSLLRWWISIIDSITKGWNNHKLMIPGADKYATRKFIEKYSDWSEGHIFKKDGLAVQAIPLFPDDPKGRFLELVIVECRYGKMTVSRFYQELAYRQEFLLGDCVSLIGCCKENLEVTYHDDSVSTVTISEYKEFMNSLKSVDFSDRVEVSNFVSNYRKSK
CSC inhib: cancer stem cell viability inhibitors, primary screen, luminescence | cancer stem cell-like cells viability | inhibition, % at 7.5 µM | actives 1.1% (n = 300,000) | AID 2717, 2010; in the data active means inhibition above about 75%; inconclusive means no clear call, values can overlap the other calls; tested in HMLE shEcad cells
SKKanGAS inh: S. pyogenes SKKanGAS growth inhibitors in kanamycin, primary screen, streptokinase expression inhibitor project, SKKanGAS strain, BacTiter-Glo luminescence; inhibition, % at 7.5 µM; actives 1.3% (n = 300,000); 6 h;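 active means mean replicate score, as percent of positive control median, at least 50; inconclusive means mean below 50 but one replicate at or above 50; inactive means mean and every replicate below 50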;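 further: strain carries kanamycin resistance gene driven by streptokinase promoter and grows in 40 µg/ml kanamycin; loss of luminescence reflects streptokinase promoter inhibition or plain growth inhibition; 0% = median of DMSO wells and 100% = positive control at its reference dose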
PglD inh: C. jejuni PglD acetyltransferase inhibitors, primary screen, biochemical, DTNB colorimetric, single point. UDP-N-acetylbacillosamine N-acetyltransferase PglD (Campylobacter jejuni). purified PglD enzyme, DTNB colorimetric CoA detection. inhibition, % at 12.5 µM. actives 0.098% (n = 360,000). AID 602405, 2012; in the data active means inhibition above about 16%, passing the limit was not always enough; inconclusive means no clear call, values can overlap the other calls
PfHsp90 set2: growth inhibition of PfHsp90-expressing yeast, primary screen, antimalarial PfHsp90 inhibitor project, S. cerevisiae, BacTiter-Glo luminescence, single point, set 2 | AID 504621, 2011 | BacTiter-Glo ATP, 48 h; yeast lacking PDR1 and PDR3 efflux regulators | inhibition, % at 9.4 µM | actives 0.32% (n = 310,000);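 active means every replicate shows inhibition above about 80%, whatever the replicate mean, limit read from the data; inconclusive means mean inhibition reaches the set limit but some replicate falls short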;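 further: 0% = DMSO neutral controls and 100% = 20 µM radicicol positive controls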
FN deposit inh: inhibitors of fibronectin matrix deposition, primary screen, AH1F cells, Alexa488-fibronectin fluorescence, plate reader; AH1F fibroblasts, overnight; inhibition, % at 12.6 µM; actives 0.086% (n = 350,000); AID 743247, 2014;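 active means mean inhibition across replicates of 30% or more, regardless of how many single replicates reach that level; inconclusive means mean under 30% yet at least half of replicates reach 30%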;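 further: positive control wells lacked labelled fibronectin entirely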
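Test system: AH1F fibroblast monolayer depositing Alexa488-labelled fibronectin into matrix. Input: 10000 cells per well. Technique: fluorescence, ex 485 nm, em 525 nm. Buffer or medium: DMEM plus 2% serum, read in PBS. Timing: 1 h cell adhesion before compound, then overnight fibronectin incubation. Compound: single dose, pinned. Read-out basis: inhibition from reduced deposited-fibronectin fluorescence.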
The depositor's hits bear a star; ? = inconclusive; nt = no result shown. Rows were chosen to be rich in hits. Some 1.7% of all compounds tested hit in one or more screens of this group.

SMILES	Rtt109 Vps75	CSC inhib	SKKanGAS inh	PglD inh	PfHsp90 set2	FN deposit inh
O=C1N/C(=N/O)S/C1=C/c1cccc([N+](=O)[O-])c1	-13.8	nt	-5.3	0.5	-5.3	9.7
Cc1cc(NCCCn2ccnc2)n2nc(C)c(-c3ccccc3)c2n1	10.0	-4.0	-5.6	-1.7	-2.8	-7.8
COCC(=O)N1[C@H](CO)[C@H](c2ccccc2)C12CN(C(=O)NC1CCCC1)C2	nt	nt	nt	nt	nt	-2.9
O=C(Nc1cc(S(=O)(=O)N2CCCCC2)ccc1Cl)c1ccccc1NS(=O)(=O)c1ccc(F)cc1	-1.6	82.6*	41.9	nt	-24.2	-5.3
COc1ccc(-c2oc3ccccc3c(=O)c2OC(C)=O)cc1	0.5	27.3	16.3	0.3	3.3	8.9
COc1ccc(C2c3c(ncn(Cc4ccco4)c3=N)Oc3ccc4ccccc4c32)cc1 (stereo not drawn)	-1.5	93.9*	11.4	4.9	2.8	1.2
Cc1nn2c(N3CCN(C(=O)c4ccco4)CC3)cc(C(C)(C)C)nc2c1-c1ccccc1	nt	11.7	62.1*	nt	nt	nt
CC1=C(/C=C/C(C)=N\NC(=O)c2ccncc2)C(C)(C)CCC1	1.1	-8.8	57.5*	nt	5.6	5.3
Cc1ccc(-c2nc3ccccc3[nH]2)cc1NC(=O)c1ccc2c(c1)OCO2	-1.9	-9.0	3.7	-2.7	-3.1	nt
O=C(C[n+]1ccccc1)N/N=C/c1cc(Br)cc(Br)c1O	-0.1	15.2	102.5*	-2.0	-60.0	nt
Nc1ccc(N=Nc2ccccc2)c2ccccc12	5.0	81.2*	86.1*	nt	-2.4	8.8
Cc1ccc(S(=O)(=O)N(C)C[C@H]2Oc3ccc(NC(=O)CCC(F)(F)F)cc3CC(=O)N([C@@H](C)CO)C[C@H]2C)cc1	nt	nt	nt	1.9	nt	nt
O=C(NCc1ccc(F)cc1)OC1CC2CC1[C@H]1CCCCN1C2=O (stereo partly drawn)	nt	nt	nt	nt	nt	30.3*
Cc1cc(N2CCN(c3ccc([N+](=O)[O-])c4cccnc34)CC2)c2ccccc2n1	3.7	2.3	1.4	nt	1.4	nt
Cc1cc(C)nc(NC(=NCCc2c[nH]c3ccccc23)NC(=O)Nc2ccc(Cl)cc2)n1	-3.0	97.0*	20.4	2.6	9.5	nt
OC(CNCCC1C=Nc2ccccc21)Cn1c2ccc(Cl)cc2c2cc(Cl)ccc21 (stereo not drawn)	-15.8	106.4*	135.9*	5.2	105.3*	0.3
CCCc1ccc(C(=O)NNc2ccc(F)cc2)cc1	0.6	94.4*	1.0	-3.7	13.4	5.7
COc1ccc(S(=O)(=O)Nc2cccc3c2O[C@@H](CN(C)C(=O)NC(C)C)[C@@H](C)CN([C@@H](C)CO)C3=O)cc1	nt	nt	nt	2.3	nt	nt
N=C1S/C(=C\c2cn[nH]c2-c2ccc(F)cc2)C(=O)N1c1ccccc1F	5.1	72.7	60.1*	nt	13.1	nt
CS(=O)(=O)c1ccccc1-c1nnc(NC(=O)c2ccc(S(=O)(=O)N3CCCC3)cc2)o1	-5.0	3.1	5.8	4.8	-2.0	-2.6
Clc1ccccc1CN(Cc1ccccc1)c1ncnc2nc[nH]c12	-1.1	50.8	50.8*	-6.8	-14.8	nt
Cc1ccccc1S(=O)(=O)N1C[C@@H](O)COC[C@H]2O[C@H](CC(=O)NCCc3ccccc3)CC[C@@H]21	nt	nt	nt	0.4	nt	-6.2
COc1ccc([N+](=O)[O-])c(S(=O)(=O)c2ccccc2)n1	nt	45.0	3.7	10.6	nt	21.6
O=C(Nc1ccccc1N1CCOCC1)c1ccccc1[N+](=O)[O-]	-6.9	0.6	5.4	-7.6	-8.1	nt
O=c1c2cc(Br)ccc2nc(-c2cccc(C(F)(F)F)c2)n1O	1.4	13.9	111.1*	-1.4	nt	nt
SMILES	Rtt109 Vps75	CSC inhib	SKKanGAS inh	PglD inh	PfHsp90 set2	FN deposit inh
CCCOc1ccc(/C(O)=C2/C(=O)C(=O)N(c3ccccn3)C2c2ccc(OC)cc2)cc1C (stereo not drawn)	16.8	4.7	50.0*	-3.6	9.6	-0.4
OC(CNCC1CCCO1)Cn1c2ccc(Cl)cc2c2cc(Cl)ccc21 (stereo not drawn)	?	110.9*	12.9	-5.4	-13.7	nt
COc1ccccc1N=C1NC(=O)/C(=C/c2ccc(N(C)C)cc2)S1	-6.2	52.7	55.8*	7.6	-5.7	-2.9
CCOC(=O)c1sc(Nc2nc3ccc(OC)cc3s2)cc1C	-1.0	-3.1	49.7*	nt	-9.7	-1.9
CC(=O)Oc1ccc(C(=O)Nc2ccc(C3(C#N)CCCC3)cc2)cc1	1.6	95.5*	11.9	3.9	12.4	-3.7
O=C1CC(=O)N(Cc2ccco2)C(=S)N1	75.6*	-5.8	11.0	1.2	7.0	nt
CCN1C(Nc2ccccc2)=NC[C@@H]1Cc1ccccc1	6.1	1.7	6.5	-6.7	10.1	-11.9
CC(C)=CCOc1ccc([C@@H]2COc3c(ccc4c3C=CC(C)(C)O4)C2)c(O)c1	-2.6	101.7*	99.8*	-1.9	nt	nt
Cc1cccc(NS(=O)(=O)c2cc(NC(=O)CC(=O)c3ccc([N+](=O)[O-])cc3)ccc2C)c1	nt	nt	2.0	nt	nt	nt
Cc1ccc2nc(Nc3nc(-c4ccccc4)cc(=O)[nH]3)nc(C)c2c1	1.6	-5.7	94.6*	4.6	13.5	nt
COc1ccc(S(=O)(=O)NCC(c2ccc(F)cc2)N2CCN(C)CC2)cc1 (stereo not drawn)	14.2	nt	50.1*	3.9	9.8	-9.6
Nc1nccc(/C=C/c2c(F)cccc2Cl)n1	6.7	5.2	-0.2	nt	2.2	-47.0
CC(C)C[C@H](NC(=O)c1nc[nH]c1C(=O)N[C@@H](CC(C)C)C(=O)OC(C)(C)C)C(=O)OCc1ccccc1	nt	46.1	57.9*	nt	nt	4.7
O=C(C1CCC1)N1CCCCN2[C@H](CO)[C@@H](c3ccc(C#CC4CCCC4)cc3)[C@H]2C1	nt	nt	nt	-36.5	nt	nt
Cc1ccc(S(=O)(=O)N(C)C[C@@H]2Oc3ccc(NC(=O)CCC(F)(F)F)cc3CC(=O)N([C@@H](C)CO)C[C@H]2C)cc1	nt	nt	nt	-2.3	nt	nt
Nc1[nH]n2c(=O)c3c(nc2c1N=Nc1ccc(Cl)cc1)CCCC3	3.4	40.9	83.2*	nt	-30.8	nt
O=C(C[C@H]1CC[C@H]2[C@@H](COC[C@H](O)CN2C(=O)Nc2ccccc2)O1)NCc1ccncn1	nt	nt	nt	-1.7	nt	3.2
O=C(/C=C/c1ccco1)NC(=S)Nc1nc(-c2ccc3ccccc3c2)cs1	3.0	75.8*	5.6	2.1	-4.3	-5.0
COc1ccc(CN(C)C[C@@H]2OCCCC[C@@H](C)Oc3ccc(NS(=O)(=O)c4ccc(OC)cc4)cc3C(=O)N([C@H](C)CO)C[C@H]2C)cc1	nt	nt	nt	-1.4	nt	-6.1
